# Source: publication PMC5551398 (Biochemistry, 2017)
# Bridge positions count the residues as written; N and C are the ends. Primed or numbered codes have the meaning given here. Ends that are not written are not given here. Peptide text beside a SMILES is read from it. * marks the point of attachment. FITC = O=C1OC2(c3ccc(O)cc3Oc3cc(O)ccc32)c2ccc(NC(=S)*)cc21; Biotin = O=C1N[C@H]2[C@H](CS[C@H]2CCCCC(=O)*)N1; FITC′ = fluorescein isothiocyanate label; Ahx = NCCCCCC(=O)O
# T1: MBP-CTR ECD (hCTR.36-151) (Homo sapiens, UniProt P30988)
# T1 sequence (P30988 36-151): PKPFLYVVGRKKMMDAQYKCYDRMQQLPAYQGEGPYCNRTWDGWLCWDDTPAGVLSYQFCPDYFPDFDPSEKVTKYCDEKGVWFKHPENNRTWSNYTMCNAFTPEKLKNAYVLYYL
# T2: MBP-CTR ECD (Homo sapiens, UniProt P30988)
# T2 sequence (P30988 36-151): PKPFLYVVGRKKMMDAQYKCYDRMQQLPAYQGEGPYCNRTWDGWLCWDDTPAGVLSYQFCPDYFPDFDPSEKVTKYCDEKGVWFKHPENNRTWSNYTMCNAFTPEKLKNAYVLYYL
# T3: MBP-free H6-CTR ECD (residues 32-140) (human, UniProt P30988-2 32-140)
# T3 sequence (looked up): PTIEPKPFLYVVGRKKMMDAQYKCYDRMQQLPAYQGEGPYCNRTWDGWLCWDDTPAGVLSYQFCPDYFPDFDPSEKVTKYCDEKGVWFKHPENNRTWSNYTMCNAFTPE
# T4: MBP-hCTR.36-151-H6 produced in HEK293S GnTI- cells (human, UniProt P30988-2 36-151, core N-glycans (Man5GlcNAc2) at N73, N125, N130)
# T4 sequence (looked up): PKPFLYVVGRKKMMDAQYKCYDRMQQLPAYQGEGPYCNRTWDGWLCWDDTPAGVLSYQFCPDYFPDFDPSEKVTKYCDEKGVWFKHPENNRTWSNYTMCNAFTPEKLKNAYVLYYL
# T5: MBP-hCTR.36-151-H6 produced in HEK293T cells (human, UniProt P30988-2 36-151, complex N-glycans at N73, N125, N130)
# T5 sequence (looked up): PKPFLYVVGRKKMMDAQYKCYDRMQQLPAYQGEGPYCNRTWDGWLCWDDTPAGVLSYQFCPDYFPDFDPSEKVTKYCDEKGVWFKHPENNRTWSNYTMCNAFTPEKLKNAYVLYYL
# T6: MBP-CTR ECD-H6 produced in E. coli (human, UniProt P30988-2 36-151)
# T6 sequence (looked up): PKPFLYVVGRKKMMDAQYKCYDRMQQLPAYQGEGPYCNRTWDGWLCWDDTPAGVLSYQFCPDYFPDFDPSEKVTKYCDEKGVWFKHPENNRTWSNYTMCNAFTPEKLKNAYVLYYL
# T7: MBP-RAMP2-(GS)5-CTR ECD-H6 produced in E. coli (human, UniProt O60895 55-140; P30988-2 36-151)
# T7 chain: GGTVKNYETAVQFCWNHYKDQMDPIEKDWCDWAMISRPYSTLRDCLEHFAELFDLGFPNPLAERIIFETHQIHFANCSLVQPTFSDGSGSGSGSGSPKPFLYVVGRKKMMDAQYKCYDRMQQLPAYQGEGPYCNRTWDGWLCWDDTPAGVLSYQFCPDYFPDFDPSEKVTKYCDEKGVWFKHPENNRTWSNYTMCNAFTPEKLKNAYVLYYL
# What was measured:
# [1] = target: T1, MBP-CTR ECD (hCTR.36-151); assay: FP saturation peptide-binding assay, MBP-CTR ECD WT
# How it was run: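 MBP-CTR ECD was produced in HEK293S GnTI− cells and left untreated, digested with Endo H (4 µl of 500 U/µl, GlycoBuffer 3, 22°C, 30 min), or given heat-inactivated Endo H (75°C, 10 min). Digests were serially diluted (top 3 µM) and titrated against 10 nM FITC-AC413(6-25) Y25P, 1 h, dark, room temperature, HEPES pH 7.4 buffer. Anisotropy corrected for intensity quenching. Duplicate samples.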
# MBP-CTR ECD = target: T2, MBP-CTR ECD; assay: Competition AlphaLISA peptide-binding assay
# How it was run: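 Binding by AlphaLISA competition. MBP-CTR ECD from transfected HEK293T cells (150 nM) was mixed with 150 nM biotinylated sCT and competitor peptide. Luminescence read at 680/615 nm. Three independent experiments, duplicate samples.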
# [2] = target: T3, MBP-free H6-CTR ECD (residues 32-140); assay: ITC
# [3] = target: T4, MBP-hCTR.36-151-H6 produced in HEK293S …; assay: fluorescence polarisation
# [4] = target: T5, MBP-hCTR.36-151-H6 produced in HEK293T …; assay: fluorescence polarisation
# [5] = target: T6, MBP-CTR ECD-H6 produced in E. coli; assay: fluorescence polarisation
# [6] = target: T5, MBP-hCTR.36-151-H6 produced in HEK293T …; assay: fluorescence polarisation; remark: listed apart in the source
# [7] = target: T5, MBP-hCTR.36-151-H6 produced in HEK293T …; assay: AlphaScreen or HTRF
# [8] = target: T5, MBP-hCTR.36-151-H6 produced in HEK293T …; assay: AlphaScreen or HTRF; remark: listed apart in the source
# [9] = target: T5, MBP-hCTR.36-151-H6 produced in HEK293T …; assay: fluorescence polarisation; remark: listed apart in the source
# [10] = target: T7, MBP-RAMP2-(GS)5-CTR ECD-H6 produced in …; assay: fluorescence polarisation
# [11] = target: T5, MBP-hCTR.36-151-H6 produced in HEK293T …; assay: fluorescence polarisation; remark: listed apart in the source
molecule,measurement,setting,value
CC(C)C[C@H](NC(=O)[C@H](CCCNC(=N)N)NC(=O)[C@@H](NC(=O)[C@H](CC(C)C)NC(=O)[C@H](Cc1ccccc1)NC(=O)[C@H](CC(N)=O)NC(=O)[C@H](C)NC(=O)CCCCCNC(=S)Nc1ccc2c(c1)C(=O)OC21c2ccc(O)cc2Oc2cc(O)ccc21)C(C)C)C(=O)N[C@@H](CCC(N)=O)C(=O)N[C@H](C(=O)N[C@@H](Cc1ccc(O)cc1)C(=O)N1CCC[C@H]1C(=O)N[C@@H](CCCNC(=N)N)C(=O)N[C@H](C(=O)N[C@@H](CC(N)=O)C(=O)N[C@H](C(=O)NCC(=O)N[C@@H](C)C(=O)N[C@@H](CC(N)=O)C(=O)N[C@H](C(=O)N1CCC[C@H]1C(N)=O)[C@@H](C)O)C(C)C)[C@@H](C)O)[C@@H](C)O [FITC-AC413(6-25) Y25P] ({FITC-Ahx}-ANFLVRLQTYPRTNVGANTP-NH2),Kd,[1],0.115 µM
same,IC50,MBP-CTR ECD,0.0479 µM
"ANFLVRLQTYPRTNVGANTP-NH2 [AC413(6-25) Y25P, reference compound]",IC50,MBP-CTR ECD,0.708 µM
VLGKLSQELHKLQTYPRTNTGSGTP-NH2 [sCT(8-32)],Kd,[2],16 µM
same,dH,[2],-101 kJ/mol
same,stoichiometry N,[2],1.17
same,Ki,[3],~3 µM
same,Ki,[4],~3 µM
same,Ki,[5],~25 µM
{FITC′-Ahx}-ANFLVRLQTYPRTNVGANTP-NH2 [FITC-Ahx (aminohexanoic acid)-AC413(6-25) Y25P],pKD,[6],6.94
same,IC50,[7],0.0479 µM
same,pIC50,[8],7.32
same,Kd,[9],0.115 µM
{FITC-Ahx}-ANFLVRLQTYPRTNVGANTY-NH2 [FITC-Ahx-AC413(6-25)],Kd,[10],4.57 µM
Biotin-ASNLSTAVLGKLSQELHKLQTYPRTNTGSGTP-NH2 (SMILES CC(C)C[C@H](NC(=O)[C@H](CCCCN)NC(=O)CNC(=O)[C@H](CC(C)C)NC(=O)[C@@H](NC(=O)[C@H](C)NC(=O)[C@@H](NC(=O)[C@H](CO)NC(=O)[C@H](CC(C)C)NC(=O)[C@H](CC(N)=O)NC(=O)[C@H](CO)NC(=O)[C@H](C)NC(=O)CCCC[C@@H]1SC[C@@H]2NC(=O)N[C@@H]21)[C@@H](C)O)C(C)C)C(=O)N[C@@H](CO)C(=O)N[C@@H](CCC(N)=O)C(=O)N[C@@H](CCC(=O)O)C(=O)N[C@@H](CC(C)C)C(=O)N[C@@H](Cc1c[nH]cn1)C(=O)N[C@@H](CCCCN)C(=O)N[C@@H](CC(C)C)C(=O)N[C@@H](CCC(N)=O)C(=O)N[C@H](C(=O)N[C@@H](Cc1ccc(O)cc1)C(=O)N1CCC[C@H]1C(=O)N[C@@H](CCCNC(=N)N)C(=O)N[C@H](C(=O)N[C@@H](CC(N)=O)C(=O)N[C@H](C(=O)NCC(=O)N[C@@H](CO)C(=O)NCC(=O)N[C@H](C(=O)N1CCC[C@H]1C(N)=O)[C@@H](C)O)[C@@H](C)O)[C@@H](C)O)[C@@H](C)O) [Biotin-sCT C1A/C7A],binding result,[7],binds
CSNLSTCVLGKLSQELHKLQTYPRTNTGSGTP-NH2 (disulfide 1-7) [sCT(1-32)],Kd,[2],35 µM
ANFLVRLQTYPRTNVGANTP-NH2 [AC413(6-25) Y25P],pKI,[11],6.2
same,Ki,[4],0.631 µM
same,pIC50,[8],6.15
